Source: PubChem
STAT1 activator: STAT1 signaling activation. NIH 3T3 STAT1-luciferase reporter, IFN-gamma, luminescence; 100% = IFN-gamma alone, no compound. activation (% of control), % at 5.5 µM. actives 2.6% (n = 200,000);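 active = activation above the screen-wide mean activation plus 3 SD, cut at about 130% in these data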;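 also: raw ratio to IFN-gamma control signal so 100% means no change and 0% no light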
FLuc inh counter: counter-screen for luciferase assay inhibitors: firefly luciferase inhibition; P08659; ATPLite firefly luciferase biochemical luminescence, 10 min; inhibition, % at 10 µM; actives 1.5% (n = 200,000); AID 1006;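 active = inhibition above about 50% when tested at 10 µM, limit read from the data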
Target sequence (P08659 whole entry, looked up): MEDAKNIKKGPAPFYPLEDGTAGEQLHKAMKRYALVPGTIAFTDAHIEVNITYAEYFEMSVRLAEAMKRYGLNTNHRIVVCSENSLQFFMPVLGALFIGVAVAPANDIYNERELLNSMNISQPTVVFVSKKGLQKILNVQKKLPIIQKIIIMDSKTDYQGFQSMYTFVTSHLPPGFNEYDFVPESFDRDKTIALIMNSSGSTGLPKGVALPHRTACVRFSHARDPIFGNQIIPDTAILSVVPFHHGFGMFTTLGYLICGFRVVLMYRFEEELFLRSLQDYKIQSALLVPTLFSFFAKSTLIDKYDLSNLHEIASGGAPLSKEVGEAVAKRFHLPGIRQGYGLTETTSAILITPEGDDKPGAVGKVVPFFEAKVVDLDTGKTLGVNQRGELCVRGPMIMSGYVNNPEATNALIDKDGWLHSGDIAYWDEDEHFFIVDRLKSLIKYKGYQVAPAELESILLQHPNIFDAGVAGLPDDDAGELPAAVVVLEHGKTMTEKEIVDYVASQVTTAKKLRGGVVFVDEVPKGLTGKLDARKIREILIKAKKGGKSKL
FLuc stim CS: firefly luciferase counter-screen for stimulation assays; P08659; ATPlite luciferase biochemical, luminescence, 10 min; 0 = ATP-free wells, 1 = DMSO control; activation factor at 10 µM; 200,000 tested, under 10 active;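 active = luciferase activation factor, scaled between plate controls, of at least 2 with compound at 10 µM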
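Assay system: Luciferase/luciferin reagent mix; Medium: PBS as buffer for the ATP substrate; Dosing: test compounds dosed from 2 mM stocks in 100% DMSO; Times: 10 min, room temperature; Signal: luminescence from luciferase reaction; Read-out: luciferase activation; Controls: No-ATP low control, compound-free enzyme-plus-ATP high control.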
Pf gametocyte: inhibitors of late stage P. falciparum gametocyte viability; P. falciparum stage V gametocytes, ATP luminescence, 24 h; inhibition, % at 10.9 µM; actives 0.065% (n = 150,000); AID 743093;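 active = inhibition above the mean plus 3 SD of compounds within the control limits, set per campaign, cut at about 38% in these data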;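 also: 0% = DMSO wells and 100% = medium only without gametocytes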
APP 5'UTR act: APP 5'UTR luciferase reporter activation | SH-SY5Y APP 5'UTR luciferase reporter, luminescence; zero percent = DMSO vehicle wells | actives 1% (n = 190,000) | activation, % at 2 µM;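 active = activation above a set limit, based on mean plus 3 SD of controls, cut at about 140% in these data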
NF-kB neuron act: raises NF-kB expression in human neuronal cells. AID 1239. NF-kB reporter expression; hits give high values. fold change at 12.5 µM. actives 1.6% (n = 190,000); in the data active = fold change above about 3.3
STAT1 activ conf: STAT1 activation, confirmation assay; actives 97% (n = 1,200); AID 1262; shares compounds with STAT1 activator; NIH 3T3 STAT1-luciferase reporter, IFN-gamma potentiation, luminescence; 100% = IFN-gamma EC80 alone, no compound; activation (% of control), % at 5.7 µM;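 active = activation above a set limit carried over from the earlier primary STAT1 screen, cut at about 140% in these data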;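 also: simple ratio to median IFN-gamma plus DMSO wells so 0% means no light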
NFkB act STAT1ct: activates NF-kappaB, counter-screen to STAT1 activators. HEK293T NF-kB luciferase reporter, TNF-alpha stimulated, luminescence; 100% = TNF-alpha with vehicle only. activation (% of control), % at 5.7 µM. shares compounds with STAT1 activator. actives 43% (n = 1,200). AID 1306;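 active = activation above the mean of solvent-only control wells plus 3 SD, set per campaign, cut at about 130% in these data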;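 also: TNF-alpha given at a submaximal dose yielding about 80% of full reporter signal; values are well signal over median control so 100% means no change and 0% no light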
STAT3 act 2: activates human STAT3, counter-screen to STAT1 activators | U3A cells STAT3-luciferase reporter, IL-6, luminescence; cells lack STAT1; 100 = IL-6 alone, no compound effect | AID 1316 | shares compounds with STAT1 activator | actives 46% (n = 1,200) | activation (% of control), % at 5.7 µM;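 active = activation above the solvent-only control well mean plus 3 SD, set per plate batch, cut at about 110% in these data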;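 also: 0% = no luminescence and 100% = median IL-6 plus DMSO wells; higher means more STAT3 reporter activation so hits are non-selective activators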
The depositor's hits bear a star; . = not tested or not shown. Rows were chosen to be rich in hits. Some 3.5% of all compounds tested hit in one or more screens of this group.

SMILES	STAT1 activator	FLuc inh counter	FLuc stim CS	Pf gametocyte	APP 5'UTR act	NF-kB neuron act	STAT1 activ conf	NFkB act STAT1ct	STAT3 act 2
Cc1ccc2c(c1)N=C(c1ccc(F)cc1)CO2	164*	36	0.6	-2	86	2.8	195*	144*	111*
O=c1oc2ccccc2cc1-c1nnc(NCc2ccco2)s1	154*	14	0.9	23	147*	5.4*	188*	139*	112*
COc1cccc(/C=N/n2cnc3ccccc32)c1OC	162*	6	0.9	9	152*	4.1*	205*	131	107
O=C1CCCc2nc3c(cc21)C(O)Oc1c-3ccc2ccccc12 (configuration not stated)	186*	-2	1	-28	157*	2.2	216*	143*	106
COc1cc(/C=N/N(C)C)ccc1OC(=O)c1cccs1	106	0	1	-26	1	1.2	.	.	.
COc1cc2c(cc1OC)-c1nnc(-c3cccs3)n1C(C)(C)C2	99	.	.	.	-11	.	.	.	.
Cc1nnc(Oc2ccccc2)c2ccccc12	111	4	1	.	26	1.8	.	.	.
Cc1cccc2cc3c(N)c(C(=O)N4CCOCC4)sc3nc12	157*	12	0.9	.	-85	1.2	160*	113	124*
CCc1ccc(NC(=O)C(=S)NC2CCCCC2)cc1	160*	10	0.9	-15	116	2.9	200*	144*	113*
Oc1csc(Cc2nc(-c3ccc(Br)cc3)cs2)n1	167*	22	0.8	10	50	1.9	177*	134*	124*
CN(C)c1nc(N)nc(CSc2nc3cc(Cl)ccc3o2)n1	152*	-2	1	.	11	2	142*	122	90
COCC(C)Nc1ncnc2c1cnn2-c1ccc(Cl)cc1 (configuration not stated)	163*	33	0.7	-44	180*	4.9*	235*	141*	106
O=C(Nc1ccc(C(F)(F)F)cc1)c1ccccc1	.	.	.	14	.	.	.	.	.
C=CCNc1nc(-c2ccc([N+](=O)[O-])cc2)cs1	151*	29	0.7	-18	72	4*	194*	136*	88
CCn1c(=N)c(C(=O)NC)cc2c(=O)n3cccc(C)c3nc21	.	-9	1.1	-8	6	.	.	.	.
C=CCNc1ncnc2c1cnn2-c1ccc(Cl)cc1	177*	39	0.6	.	239*	5.4*	266*	133	108
O=C(CN1C(=O)/C(=C/c2c(F)cccc2Cl)Oc2ccccc21)NCc1ccco1	92	0	1	.	40	1.3	.	.	.
CCOc1cccc2cc(-c3csc(NC(=O)CCC(=O)NCCCN4CCC(C)CC4)n3)c(=O)oc12	152*	8	0.9	.	176*	5.5*	157*	126	124*
COc1ccc(-c2cn3cccc(C)c3n2)cc1Br	172*	57*	0.4	-5	137*	4.8*	191*	130	102
C/C(=N\NC(=O)CN(c1ccccc1)S(C)(=O)=O)c1ccccc1O	102	-4	1	-22	0	1.2	.	.	.
COc1ccccc1-c1ccc(Nc2cccc(C(C)=O)c2)nn1	117	12	0.9	.	14	1.1	.	.	.
CCSc1nnc([C@H](C)NC(=O)OC(C)(C)C)o1	102	-6	1.1	-19	14	1.2	.	.	.
NC(=O)c1ccsc1NC(=O)c1coc2ccccc2c1=O	166*	71*	0.3	4	167*	2.2	217*	130	113*
Cc1cc(NC(=O)c2ccc(F)cc2F)n(-c2nc3ccccc3[nH]2)n1	95	-2	1	.	0	1.2	.	.	.
COc1cccc(NC(=O)Nc2ccc(C(C)(C)C)cc2)c1	151*	41	0.6	-36	120	4.3*	178*	129	110
SMILES	STAT1 activator	FLuc inh counter	FLuc stim CS	Pf gametocyte	APP 5'UTR act	NF-kB neuron act	STAT1 activ conf	NFkB act STAT1ct	STAT3 act 2
O=C(Nc1ccc(S(=O)(=O)Nc2nccs2)cc1)C1=NN(c2ccccc2)C(=O)CC1	.	.	.	12	.	.	.	.	.
O=C(O)CC(NNC(=O)c1ccccc1)C(=O)Nc1ccc([N+](=O)[O-])cc1 (configuration not stated)	.	.	.	16	.	.	.	.	.
Cc1ccsc1/C=N\NC(=O)c1cc(C(C)(C)C)[nH]n1	156*	20	0.8	-7	85	2.2	171*	129	117*
COC1=C(Nc2ccc(OC)cc2)C(=O)c2ccccc2C1=O	105	21	0.8	-1	11	1.1	.	.	.
O=C(Nc1cccc(Cl)c1)Nc1ccccc1C(=O)O	.	.	.	-6	.	.	.	.	.
N#C/C(=C/c1ccc(N2CCCCC2)o1)C(=O)Nc1ccc(Cl)cc1	155*	31	0.7	14	35	1.5	183*	130	90
COc1ccc(-c2csc(N3C(=N)SCC3=O)n2)cc1	164*	6	0.9	.	74	4.9*	294*	104	112*
Cc1ccc(/C=N/N=C/c2ccc(C)s2)s1	177*	74*	0.3	-3	178*	10*	238*	120	99
COc1ccc(S(=O)(=O)N2CCC(C(=O)NCc3ccccn3)CC2)cc1C	102	-7	1.1	-1	-9	1.2	.	.	.
CCOc1ccc(NC(=O)c2ccco2)c([N+](=O)[O-])c1	164*	30	0.7	-11	99	6*	191*	136*	110
O=c1[nH]cc(N2CCCCCC2)c(=O)[nH]1	.	.	.	8	.	.	.	.	.
COc1ccc(N/C=C/C(=O)c2ccc(C)cc2)c([N+](=O)[O-])c1	153*	.	.	.	130	.	218*	121	99
COC(=O)COc1cccc(NC(=O)c2ccc(C)cc2)c1	75	34	0.7	9	-5	1.3	.	.	.
O=C(/C=C/c1ccccc1)Nc1cc(C(=O)O)cc(C(=O)O)c1	100	-3	1	-7	24	1.6	.	.	.
CCOc1ccc(C(=O)Nc2ccc(Cl)cn2)cc1Cl	158*	5	1	.	153*	4.9*	188*	137*	99
